In the library only some 2.1% were active in any assay of this set; here they are far more common.
GSK3A inh – blocks human GSK-3 alpha kinase. hit rate 0.1% among 320,000. P49840. inhibition, % at 10 µM. ADP-Glo luminescence, 60 min;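 active = more than half of replicates show inhibition above 20%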;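 also: GST-tagged GSK-3 alpha with peptide substrate and 25 µM ATP; 0% = DMSO neutral wells and 100% = GW8510 positive control wells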
MEKK3 PB1 HTS – modulators (inhibitors or enhancers) of MEK5 binding to human MEKK3 PB1 domain. AID 1529. bead-based flow cytometry, Alexa488-MEK5 binding to MEKK3; actives lie on both sides; 0 = blocked by unlabeled MEK5, 100 = vehicle. Q99759. binding response (% of control), % at 10 µM. hit rate 1.4% among 290,000;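 active = binding response more than 3 SD above or below the average of its plate-row segment, actives on both sides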;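 also: Alexa488 bead fluorescence after subtracting the streptavidin-only scavenger bead signal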
MEKK2 mut-MEK5 – signal of MEK5 binding to mutant human MEKK2 PB1 domain | hit rate 0.35% among 290,000 | bead flow cytometry, Alexa488-MEK5 binding to MEKK2 mutant | percent response, % at 10 µM | AID 1530; in the data active = percent response above about 24%, passing the limit was not always enough
MEKK2wt PB1 HTS – raises or lowers MEK5 binding to wildtype human MEKK2 PB1 domain. bead flow cytometry, Alexa488-MEK5 binding to MEKK2 WT; actives lie on both sides. hit rate 1.1% among 290,000. AID 1531. binding response (% of control), % at 10 µM; in the data active = binding response below about 67% or above about 130%
STK33 kinase inh – inhibitors of human STK33 kinase; purified STK33, MBP phosphorylation, ADP-Glo luminescence; inhibition, % at 10 µM; hit rate 0.073% among 320,000; AID 2661;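 active = inhibition at or above 25%, using the most active replicate where run in duplicate; inactive = inhibition below 25%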
GSK3beta inhib – inhibitors of human GSK3beta kinase; hit rate 0.038% among 300,000; AID 2097; P49841; activity score (negative = inhibition), % at 10 µM; GST-GSK3beta kinase, ADP-Glo luminescence, 60 min; active compounds read low;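 active = more than half of replicate wells score below -50%, meaning over 50% inhibition versus plate controls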;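 also: 0% = median DMSO wells and -100% = median GW8510 positive control wells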
Target sequence (P49841 whole entry, looked up): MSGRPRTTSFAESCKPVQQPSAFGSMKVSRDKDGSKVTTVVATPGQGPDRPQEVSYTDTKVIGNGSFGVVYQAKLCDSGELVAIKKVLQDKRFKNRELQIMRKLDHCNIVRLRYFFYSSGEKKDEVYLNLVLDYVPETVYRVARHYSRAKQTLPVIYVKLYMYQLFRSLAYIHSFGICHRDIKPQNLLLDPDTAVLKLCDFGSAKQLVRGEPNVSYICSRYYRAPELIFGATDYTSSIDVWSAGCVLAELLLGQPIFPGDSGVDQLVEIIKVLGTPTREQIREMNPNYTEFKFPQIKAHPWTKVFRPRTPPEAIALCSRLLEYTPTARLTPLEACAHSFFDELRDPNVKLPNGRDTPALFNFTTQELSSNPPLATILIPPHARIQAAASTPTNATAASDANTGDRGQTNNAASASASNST
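Assay system: GST-tagged human GSK3beta kinase, cell-free; Input: 1.6 ng GSK3beta; Medium: Tris/MgCl2 kinase buffer; Timing: 60 min enzyme reaction, room temperature; Signal: ADP-Glo luminescence quantifying ADP generated by kinase; Evaluation: score relative to plate controls; Benchmarks: DMSO neutral wells and GW8510 at 20 µM as positive.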
MEKK2wt confirm – raises or lowers MEK5 binding to wildtype human MEKK2, retest | bead flow cytometry, Alexa488-MEK5 binding to MEKK2 WT; actives lie on both sides | hit rate 2.4% among 5,900 | shares compounds with MEKK3 PB1 HTS | binding response (% of control), % at 10 µM; in the data active = binding response below about 16% or above about 210%; inactive = in between
MEKK2mut confirm – signal of MEK5 binding to mutant human MEKK2, retest. shares compounds with MEKK3 PB1 HTS. bead flow cytometry, Alexa488-MEK5 binding to MEKK2 mutant. percent response, % at 10 µM. hit rate 2% among 5,900. AID 1893; in the data active = percent response mostly above about 71%, no sharp cut-off; inactive = mostly below about 38%;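 also: higher means compound restores mutant binding toward wildtype level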
MEKK3 confirm – confirmation of inhibitors of MEK5 binding to human MEKK3 | AID 1894 | binding response (% of control), % at 10 µM | bead flow cytometry, Alexa488-MEK5 binding to MEKK3; active compounds read low | hit rate 1.8% among 5,900 | shares compounds with MEKK3 PB1 HTS;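 active = binding response below 72% of control, or above a set upper limit, though filed actives all read lower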;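 also: 100% = DMSO only wells and 0% = binding blocked by excess unlabeled MEK5; lower values mean stronger disruption of MEK5 binding to MEKK3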
An asterisk follows results filed as active; · = not tested or not shown; [ ] = remark or other dose.

SMILES | GSK3A inh | MEKK3 PB1 HTS | MEKK2 mut-MEK5 | MEKK2wt PB1 HTS | STK33 kinase inh | GSK3beta inhib | MEKK2wt confirm | MEKK2mut confirm | MEKK3 confirm
O=C1[C@@H]2[C@@H]3C[C@@H]([C@H]4ON=C(c5ccc(Cl)cc5Cl)[C@@H]34)[C@@H]2C(=O)N1C1CCCCC1 | 0.0 | 144.0* | 3.0 | 106.0 | -0.7 | -3.8 | 96.0 | -5.0 | 98.0
O=S(=O)(NCCOc1ccc(F)cc1)c1ccc2c(c1)OCCO2 | -0.9 | 2.0*[inhibitor] | -18.0 | 2.0*[inhibitor] | -0.1 | 1.1 | 107.0 | 1.0 | 107.0
COc1cc(C(=O)NC2CCCNC2)cc(OC)c1OC (stereo not given) | · | 103.0 | 2.0 | 101.0 | · | · | · | · | ·
CCn1c(SCC(=O)N/N=C/c2cc(OC)c(O)c(OC)c2)nc2ccccc21 | 12.7 | 100.0 | -2.0 | 99.0 | -0.3 | 0.1 | · | · | ·
Cc1ccc(S(=O)(=O)NN)c(C)c1N1CCCC1=O | -2.4 | 44.0*[inhibitor] | -21.0 | 58.0 | -1.5 | -0.8 | 100.0 | -11.0 | 99.0
CCOC(=O)c1ccc(N2NC(=O)/C(=C/c3ccc(OC(=O)c4ccco4)c(OC)c3)C2=O)cc1 | 2.1 | 100.0 | -2.0 | 88.0 | -1.1 | -2.5 | · | · | ·
CC1SC(c2ccc(F)cc2)N(CCc2ccccc2)C1=O (stereo not given) | 1.0 | 101.0 | -2.0 | 105.0 | 1.8 | -3.6 | · | · | ·
COCC(=O)Nc1cc(C)cn(Cc2ccc(F)cc2)c1=O | 0.0 | 100.0 | 9.0 | 103.0 | 0.3 | 1.6 | · | · | ·
N#C/C(=C/c1ccc(-c2ccc(S(N)(=O)=O)cc2)o1)C(=O)Nc1ccccc1 | -2.2 | 102.0 | 7.0 | 101.0 | 0.8 | 0.5 | · | · | ·
Cc1ccc(N(C)C(=O)n2cnc3ccccc32)cc1 | -0.9 | 105.0 | 5.0 | 104.0 | -1.3 | -1.4 | · | · | ·
CC(=O)Nc1ccc(S(=O)(=O)Nc2nc3ccccc3nc2Nc2cccc(S(N)(=O)=O)c2)cc1 | -0.4 | 92.0 | -7.0 | 95.0 | -0.3 | 6.1 | · | · | ·
Nc1ccc(C23CC4CC(CC(CO)(C4)C2)C3)cc1 | -2.4 | 103.0 | 1.0 | 102.0 | -1.3 | 2.5 | · | · | ·
CCOC(=O)C1(CCCc2ccccc2)CCN(C2CCN(C(C)=O)CC2)CC1 | -4.5 | 87.0 | 11.0 | 111.0 | -2.0 | 0.7 | · | · | ·
OCC1(Cc2ccc(F)cc2)CCCN(CCc2ccccc2)C1 (stereo not given) | 1.0 | 104.0 | 5.0 | 110.0 | 0.9 | -1.7 | · | · | ·
CCN(CC)CCNC(=O)c1cc(-c2ccc(Br)s2)nc2ccccc12 | -2.4 | 100.0 | 43.0* | 141.0* | 0.2 | -1.6 | 156.0 | 34.0 | 107.0
CCOc1ccc(NC(=O)c2cc3cc4ccc(OC)cc4nc3o2)cc1 | -2.9 | 2.0*[inhibitor] | -14.0 | 1.0*[inhibitor] | -0.5 | 1.7 | 94.0 | -2.0 | 103.0
COc1cccc(N2[C@@H](CC(=O)O)c3cc(C(F)(F)F)ccc3S2(=O)=O)c1 | -1.9 | 102.0 | 4.0 | 103.0 | -1.8 | 0.6 | · | · | ·
CC1CC(C)CN(C(=O)C2CCN(S(=O)(=O)N3CCC4(CC3)OCCO4)CC2)C1 (stereo not given) | 0.0 | 102.0 | 5.0 | 103.0 | -2.5 | -1.6 | · | · | ·
COc1ccc(N2C(=O)CCC2(C#N)c2ccc(Br)cc2)cc1 (stereo not given) | -1.0 | 49.0*[inhibitor] | -25.0 | 63.0 | 0.1 | 3.6 | 98.0 | -5.0 | 102.0
Cc1[nH]n(-c2nc(-c3ccc(Cl)cc3)cs2)c(=O)c1N=Nc1ccc(O)cc1 | 0.1 | 90.0 | -9.0 | 74.0 | -1.7 | 0.9 | · | · | ·
CCOC(=O)N1CCC(Nc2nc3ccccc3n3cnnc23)CC1 | -3.7 | 0.0*[inhibitor] | -43.0 | 0.0*[inhibitor] | 0.6 | 0.2 | 97.0 | -4.0 | 99.0
c1ccc(-c2cc(NCCN3CCCCC3)c3ccccc3n2)cc1 | -0.4 | 111.0 | 23.0 | 139.0* | 0.2 | 1.1 | 119.0 | 10.0 | 105.0
O=C(COC(=O)c1ccc(S(=O)(=O)Nc2ccccc2)cc1)NCc1ccco1 | -1.2 | 101.0 | -3.0 | 98.0 | 0.1 | -5.3 | · | · | ·
O=C(CNC(=O)c1ccc(F)cc1)Nc1ccccc1C(F)(F)F | 2.9 | 88.0 | -30.0 | 77.0 | -1.7 | 4.3 | · | · | ·
COCCNC(=S)Nc1cc2oc3ccccc3c2cc1OC | -2.2 | 108.0 | 10.0 | 111.0 | 1.0 | -0.9 | · | · | ·
SMILES | GSK3A inh | MEKK3 PB1 HTS | MEKK2 mut-MEK5 | MEKK2wt PB1 HTS | STK33 kinase inh | GSK3beta inhib | MEKK2wt confirm | MEKK2mut confirm | MEKK3 confirm
COc1ccccc1NC(=O)N1CCCC1C(=O)Nc1nnc(C(C)C)s1 (stereo not given) | 0.2 | 3.0*[inhibitor] | -14.0 | 3.0*[inhibitor] | -1.0 | 1.0 | 108.0 | 10.0 | 106.0
O=C(COC(=O)c1ccccc1C(=O)c1ccccc1)NCCc1ccc(Cl)cc1Cl | -0.2 | 130.0* | -2.0 | 96.0 | -0.4 | 4.6 | 102.0 | -3.0 | 101.0
COC(=O)NNC(=O)c1ccccc1OC | -0.3 | 101.0 | 2.0 | 100.0 | -2.6 | 1.9 | · | · | ·
COc1ccccc1-n1c(=O)c(C#N)c(-c2ccc([N+](=O)[O-])cc2)c2cc(C(=O)c3ccccc3O)cnc21 | -1.2 | 82.0 | -19.0 | 77.0 | -1.4 | 0.2 | · | · | ·
CCCCn1c(SCC(=O)NC(=O)Cc2ccccc2)nc2ccccc2c1=O | 3.0 | · | · | · | 0.7 | · | · | · | ·
O=C1CS/C(=N/N=C/c2ccco2)N1Cc1ccc(F)cc1 | -0.7 | 85.0 | -20.0 | 89.0 | -0.4 | -1.7 | · | · | ·
COCCn1c(C)nnc1SCC(=O)NNC(=O)c1ccc(Br)cc1 | · | 102.0 | 1.0 | 106.0 | · | 0.8 | · | · | ·
O=C(O)c1ccc(CP(=O)(c2ccccc2)c2ccccc2)cc1 | 0.7 | 122.0* | 11.0 | 123.0 | -1.6 | 3.4 | 105.0 | 5.0 | 105.0
COc1ccc(/C=N/NC(=O)CCc2c(C)n[nH]c2C)cc1OC | · | 97.0 | -9.0 | 93.0 | -0.8 | 0.1 | · | · | ·
COCc1ccc(CN2CCC(C(=O)Nc3cccc(-c4cccc(Cl)c4)c3)CC2)o1 | -1.8 | 108.0 | 25.0* | 177.0* | 0.1 | 0.1 | 180.0 | 39.0 | 111.0
O=C1NNC(c2ccccc2)=N/C1=C\c1ccco1 | 4.9 | 57.0 | -35.0 | 44.0*[inhibitor] | 1.4 | 0.6 | 100.0 | 5.0 | 103.0
Nc1nncn1C(=O)CCCN1C(=O)c2ccccc2C1=O | 0.4 | 122.0* | 5.0 | 121.0 | -0.9 | -0.4 | 107.0 | 5.0 | 101.0
COc1ccc(CCN(Cc2cc3ccc(C)cc3[nH]c2=O)C(C)=O)cc1OC | -1.0 | 135.0* | 30.0 | 120.0 | -1.1 | 0.0 | 101.0 | -4.0 | 101.0
N#Cc1ccc(NC(=O)Nc2ccc(Oc3ccc(NC(=O)Nc4ccc(C#N)cc4)cc3)cc2)cc1 | -1.0 | 106.0 | 42.0 | 150.0* | 1.2 | -0.1 | 141.0 | 16.0 | 101.0

Source: PubChem BioAssay (several laboratories)
